Yeast growth tox = Compounds toxic to wild-type S. cerevisiae growth. 0.3% of 30,000 active. growth inhibition, % at 25 µM (by protocol). A595 turbidity, 16 h. AID 685;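 active = mutant and wild-type yeast strains alike exhibit over 30% growth inhibition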;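 also: 0% = untreated cell controls and 100% = YPD media blanks without cells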
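System: S. cerevisiae wild-type or eIF2Bepsilon-R284H mutant strain; times: 16 h growth with compound, 30 °C; signal: absorbance at 595 nm (turbidity); measure: growth inhibition (%) versus cell controls and blanks; compound: 25 µM single dose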
eIF2B yeast act = eIF2B (yeast) activity modulation | S. cerevisiae eIF2B-epsilon R284H, GCN4-lacZ luminescence | inhibition, % at 25 µM (by protocol) | 0.91% of 27,000 active | AID 688;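 active = mutant luminescence inhibited past about 50% while wild type luminescence and mutant growth stay under set limits, limit read from the data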
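System: Yeast eIF2B-epsilon R284H mutant carrying GCN4–beta-galactosidase fusion | Read-out basis: Percent inhibition, luminescence and growth | Compound: 25 µM single dose | Times: 16 h at 30 °C exposure | Measured by: Luminescence and A595 | Buffer or medium: YPD medium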
* marks the source's active call; other numbers are inactive results; / = no result shown. Compounds with a hit are over-represented: about 1% of the library has one in this group of screens.

SMILES	Yeast growth tox	eIF2B yeast act
CN(C)P(=O)(C(Cl)=C(N1CCCCC1)N1CCCCC1)N(C)C	-2	58*
COC(=O)C1C2c3ccccc3OC1(C)N=c1s/c(=C/c3cnn(C)c3C)c(=O)n12 (centres undefined)	-6	39
COCCn1c(-c2ccccc2)cc(C(=O)O)c1C	-7	51*
O=c1[nH]c(=S)n(Cc2ccc(F)cc2)c(O)c1C=NCc1cccnc1	-3	-17
CCN1C(=O)c2ccccc2Sc2ccc(C(=O)N3CCC4(CC3)OCCO4)cc21	-18	27
O=P(/C(=N/O)N1CCOCC1)(N1CCOCC1)N1CCOCC1	6	19
Cc1cccc(-c2nc3ccccc3c(=O)n2-n2cccc2)c1	9	15
CN1CCC2(CC1)NC(=O)C1=C(CN(C)CC1)N2	3	21
CN(Cc1ccccc1)C(=C(Cl)Cl)/C(=C1/NCCN1Cc1ccc(Cl)nc1)[N+](=O)[O-]	13	29
COP(=O)(OC)C1(Nc2ccc(C)cc2)CCCCC1	49*	24
CN1C(=O)c2ccccc2Sc2ccc(C(=O)N3CCC4(CC3)OCCO4)cc21	8	63*
CCCn1ncc(C(=O)O)c1C	-16	/

High-throughput results deposited in PubChem by PCMD.
